# Results: ChEMBL document CHEMBL1149289, “Synthesis and antibacterial activity of new poly-S-lysine-porphyrin conjugates” (J Med Chem, 2004)
# Tests used:
# Staphylococcus aureus [1] = experiment: Drug uptake per mg of protein in methicillin-resistant Staphylococcus aureus 110 at 1 uM after 10 mins; assay type: ADME, organism-based; details: in vivo
# Summary of the method: (§1)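 Bacterial suspensions (10^8 to 10^9 cells/mL in PBS) were incubated with porphyrin for 10 min in the dark at room temperature, then centrifuged. The pellet was digested in 2% aqueous SDS. Porphyrin was quantified by spectrofluorimetry and cell protein by modified Lowry assay (BSA standard). Uptake is given as nmol per mg cell protein.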
# Staphylococcus aureus [2] = experiment: Logarithmic survival of methicillin-resistant Staphylococcus aureus 110 at 0.1 uM after 10 mins and irradiated with white light at the fluence rate of 50 mW/cm2 for 20 mins relative to control; assay type: functional; details: light or radiation study
# Summary of the method: (§2)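 S. aureus ATCC 25923 or MRSA 110 (PBS-washed, 10^8 to 10^9 cells/mL) were incubated with 0.1 μM photosensitizer for 10 min in the dark at room temperature. They were then irradiated with white light at 50 mW/cm² for varying times up to 30 min. Survival was read as cfu on BHA and divided by cfu of controls without photosensitizer.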
# Staphylococcus aureus [3] = experiment: Drug uptake per mg of protein in Staphylococcus aureus ATCC 25923 at 2.5 uM after 10 mins; assay type: ADME, organism-based; details: in vivo; summary of the method: as §1
# Escherichia coli [4] = experiment: Logarithmic survival of Escherichia coli O4 at 5 uM after 10 mins and irradiated with white light at the fluence rate of 50 mW/cm2 for 30 mins relative to control; assay type: functional; details: O4, light or radiation study
# Summary of the method: (§3)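 Strains grown aerobically at 37 °C on brain heart agar; stationary-phase cells washed twice in PBS and adjusted to OD650 ca. 0.7 (10^8 to 10^9 cells/mL). Cells incubated with photosensitizer at various concentrations for 10 min in the dark at room temperature, then irradiated with white light at 50 mW/cm² for 30 min. Survivors counted as cfu on BHA after 16–20 h at 37 °C, expressed relative to no-photosensitizer controls. Dark controls were run without irradiation.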
# [5] = Photostability after irradiation with white light at the fluence rate of 50 mW/cm2 for 5 mins; assay type: ADME; details: read-out: Stability
# Staphylococcus aureus [6] = experiment: Logarithmic survival of methicillin-resistant Staphylococcus aureus 110 at 10 uM after 10 mins and irradiated with white light at the fluence rate of 50 mW/cm2 for 30 mins relative to control; assay type: functional; details: light or radiation study
# Summary of the method: (§4)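 MRSA 110 grown aerobically at 37 °C on BHA. Stationary-phase cells were taken into BHI, washed twice in PBS and diluted to OD650 ~0.7 (10^8 to 10^9 cells/mL). Suspensions were held with photosensitizer for 10 min in the dark at room temperature, then given white light for 30 min. Cells were serially diluted, plated on BHA and counted after 16–20 h at 37 °C. Survival = cfu ÷ cfu of photosensitizer-free controls.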
# Escherichia coli [7] = experiment: Antibacterial activity against Escherichia coli O4 measured as 4 log decrease in survival; assay type: functional; summary of the method: as §3
# Escherichia coli [8] = experiment: Drug uptake per mg of protein in Escherichia coli O4 at 1 uM after 10 mins; assay type: ADME, organism-based; details: in vivo; summary of the method: as §1
# Staphylococcus aureus [9] = experiment: Drug uptake per mg of protein in methicillin-resistant Staphylococcus aureus 110 at 2.5 uM after 10 mins; assay type: ADME, organism-based; details: in vivo; summary of the method: as §1
# Staphylococcus aureus [10] = experiment: Logarithmic survival of methicillin-resistant Staphylococcus aureus 110 at 0.25 uM after 10 mins and irradiated with white light at the fluence rate of 50 mW/cm2 for 30 mins relative to control; assay type: functional; details: light or radiation study; summary of the method: as §4
# Staphylococcus aureus [11] = experiment: Antibacterial activity against Staphylococcus aureus ATCC 25923 measured as 4 log decrease in survival; assay type: functional; summary of the method: as §3
# Staphylococcus aureus [12] = experiment: Logarithmic survival of methicillin-resistant Staphylococcus aureus 110 at 5 uM after 10 mins and irradiated with white light at the fluence rate of 50 mW/cm2 for 30 mins relative to control; assay type: functional; details: light or radiation study; summary of the method: as §4
# Staphylococcus aureus [13] = experiment: Logarithmic survival of methicillin-resistant Staphylococcus aureus 110 at 2.5 uM after 10 mins and irradiated with white light at the fluence rate of 50 mW/cm2 for 30 mins relative to control; assay type: functional; details: light or radiation study; summary of the method: as §4
# Staphylococcus aureus [14] = experiment: Logarithmic survival of Staphylococcus aureus ATCC 25923 at 0.1 uM after 10 mins and irradiated with white light at the fluence rate of 50 mW/cm2 for 10 mins relative to control; assay type: functional; details: ATCC 25923, light or radiation study; summary of the method: as §2
# Staphylococcus aureus [15] = experiment: Logarithmic survival of Staphylococcus aureus ATCC 25923 at 0.1 uM after 10 mins and irradiated with white light at the fluence rate of 50 mW/cm2 for 5 mins relative to control; assay type: functional; details: ATCC 25923, light or radiation study; summary of the method: as §2
# Staphylococcus aureus [16] = experiment: Logarithmic survival of methicillin-resistant Staphylococcus aureus 110 at 0.1 uM after 10 mins and irradiated with white light at the fluence rate of 50 mW/cm2 for 5 mins relative to control; assay type: functional; details: light or radiation study; summary of the method: as §2
# Staphylococcus aureus [17] = experiment: Logarithmic survival of Staphylococcus aureus ATCC 25923 at 5 uM after 10 mins and irradiated with white light at the fluence rate of 50 mW/cm2 for 30 mins relative to control; assay type: functional; details: ATCC 25923, light or radiation study; summary of the method: as §3
# Staphylococcus aureus [18] = experiment: Logarithmic survival of Staphylococcus aureus ATCC 25923 at 0.01 uM after 10 mins and irradiated with white light at the fluence rate of 50 mW/cm2 for 30 mins relative to control; assay type: functional; details: ATCC 25923, light or radiation study; summary of the method: as §3
# Staphylococcus aureus [19] = experiment: Antibacterial activity against methicillin-resistant Staphylococcus aureus 110 measured as 4 log decrease in survival; assay type: functional; summary of the method: as §3
# [20] = Photostability after irradiation with white light at the fluence rate of 50 mW/cm2 for 20 mins; assay type: ADME; details: read-out: Stability
# Staphylococcus aureus [21] = experiment: Drug uptake per mg of protein in Staphylococcus aureus ATCC 25923 at 0.5 uM after 10 mins; assay type: ADME, organism-based; details: in vivo; summary of the method: as §1
# Staphylococcus aureus [22] = experiment: Drug uptake per mg of protein in methicillin-resistant Staphylococcus aureus 110 at 0.5 uM after 10 mins; assay type: ADME, organism-based; details: in vivo; summary of the method: as §1
# Escherichia coli [23] = experiment: Logarithmic survival of Escherichia coli O4 at 0.5 uM after 10 mins and irradiated with white light at the fluence rate of 50 mW/cm2 for 30 mins relative to control; assay type: functional; details: O4, light or radiation study; summary of the method: as §3
# Staphylococcus aureus [24] = experiment: Drug uptake per mg of protein in methicillin-resistant Staphylococcus aureus 110 at 5 uM after 10 mins; assay type: ADME, organism-based; details: in vivo; summary of the method: as §1
# Staphylococcus aureus [25] = experiment: Logarithmic survival of Staphylococcus aureus ATCC 25923 at 0.1 uM after 10 mins and irradiated with white light at the fluence rate of 50 mW/cm2 for 2.5 mins relative to control; assay type: functional; details: ATCC 25923, light or radiation study; summary of the method: as §2
# [26] = Photostability after irradiation with white light at the fluence rate of 50 mW/cm2 for 1 min; assay type: ADME; details: read-out: Stability
# [27] = Photostability after irradiation with white light at the fluence rate of 50 mW/cm2 for 30 mins; assay type: ADME; details: read-out: Stability
# Staphylococcus aureus [28] = experiment: Logarithmic survival of methicillin-resistant Staphylococcus aureus 110 at 0.01 uM after 10 mins and irradiated with white light at the fluence rate of 50 mW/cm2 for 30 mins relative to control; assay type: functional; details: light or radiation study; summary of the method: as §3
# Escherichia coli [29] = experiment: Logarithmic survival of Escherichia coli O4 at 0.25 uM after 10 mins and irradiated with white light at the fluence rate of 50 mW/cm2 for 30 mins relative to control; assay type: functional; details: O4, light or radiation study; summary of the method: as §3
# Escherichia coli [30] = experiment: Logarithmic survival of Escherichia coli O4 at 10 uM after 10 mins and irradiated with white light at the fluence rate of 50 mW/cm2 for 30 mins relative to control; assay type: functional; details: O4, light or radiation study; summary of the method: as §3
# Escherichia coli [31] = experiment: Logarithmic survival of Escherichia coli O4 at 0.01 uM after 10 mins and irradiated with white light at the fluence rate of 50 mW/cm2 for 30 mins relative to control; assay type: functional; details: O4, light or radiation study; summary of the method: as §3
# Staphylococcus aureus [32] = experiment: Drug uptake per mg of protein in Staphylococcus aureus ATCC 25923 at 1 uM after 10 mins; assay type: ADME, organism-based; details: in vivo; summary of the method: as §1
# Staphylococcus aureus [33] = experiment: Logarithmic survival of Staphylococcus aureus ATCC 25923 at 2.5 uM after 10 mins and irradiated with white light at the fluence rate of 50 mW/cm2 for 30 mins relative to control; assay type: functional; details: ATCC 25923, light or radiation study; summary of the method: as §3
Compound,Drug uptake (Staphylococcus aureus [1]),survival at 0.1 µM (Staphylococcus aureus [2]),Drug uptake (Staphylococcus aureus [3]),survival at 5 µM (Escherichia coli [4]),remaining at 5 min [5],survival at 10 µM (Staphylococcus aureus [6]),Activity (Escherichia coli [7]),Drug uptake (Escherichia coli [8]),Drug uptake (Staphylococcus aureus [9]),survival at 0.25 µM (Staphylococcus aureus [10]),Activity (Staphylococcus aureus [11]),survival at 5 µM (Staphylococcus aureus [12]),survival at 2.5 µM (Staphylococcus aureus [13]),survival at 0.1 µM (Staphylococcus aureus [14]),survival at 0.1 µM (Staphylococcus aureus [15]),survival at 0.1 µM (Staphylococcus aureus [16]),survival at 5 µM (Staphylococcus aureus [17]),survival at 0.01 µM (Staphylococcus aureus [18]),Activity (Staphylococcus aureus [19]),remaining at 20 min [20],other results
C[n+]1ccc(-c2c3nc(c(-c4cc[n+](C)cc4)c4ccc([nH]4)c(-c4cc[n+](C)cc4)c4nc(c(-c5ccc(C(=O)O)cc5)c5ccc2[nH]5)C=C4)C=C3)cc1.[I-].[I-].[I-],5.43 nmol/mg,1.79,7.77 nmol/mg,-2.57,83%,-2.7,5 µM,2.47 nmol/mg,7.69 nmol/mg,1.68%,2.5 µM,-2.29,-2.13,-0.42,-0.28,1.87,-3.06%,2,2.5 µM,72%,Drug uptake (Staphylococcus aureus [21]): 1.88 nmol/mg; Drug uptake (Staphylococcus aureus [22]): 2.08 nmol/mg; survival at 0.5 µM (Escherichia coli [23]): 1.52; Drug uptake (Staphylococcus aureus [24]): 11.8 nmol/mg; survival at 0.1 µM (Staphylococcus aureus [25]): 0.49; remaining at 1 min [26]: 93%; remaining at 0.5 h [27]: 67%; log survival at 0.01 µM (Staphylococcus aureus [28]): 2 log10 %; survival at 0.25 µM (Escherichia coli [29]): 1.64; survival at 10 µM (Escherichia coli [30]): -4.36; survival at 0.01 µM (Escherichia coli [31]): 2; Drug uptake (Staphylococcus aureus [32]): 3.71 nmol/mg; survival at 2.5 µM (Staphylococcus aureus [33]): -2%
O=C(O)c1ccc(-c2c3nc(c(-c4ccncc4)c4ccc([nH]4)c(-c4ccncc4)c4nc(c(-c5ccncc5)c5ccc2[nH]5)C=C4)C=C3)cc1 [PORPHIRIN],15 nmol/mg,-0.6,32.1 nmol/mg,1.6,96%,-3.35,10 µM,7.65 nmol/mg,47 nmol/mg,-1.39%,0.25 µM,-3.07,-3.11,-2.07,-0.85,1.61,-3.73%,2,1 µM,90%,Drug uptake (Staphylococcus aureus [21]): 3.15 nmol/mg; Drug uptake (Staphylococcus aureus [22]): 5.5 nmol/mg; survival at 0.5 µM (Escherichia coli [23]): 1.46; Drug uptake (Staphylococcus aureus [24]): 143 nmol/mg; survival at 0.1 µM (Staphylococcus aureus [25]): 0.22; remaining at 1 min [26]: 99%; remaining at 0.5 h [27]: 85%; log survival at 0.01 µM (Staphylococcus aureus [28]): 2 log10 %; survival at 0.25 µM (Escherichia coli [29]): 1.7; survival at 10 µM (Escherichia coli [30]): -4.06; survival at 0.01 µM (Escherichia coli [31]): 2; Drug uptake (Staphylococcus aureus [32]): 7.7 nmol/mg; survival at 2.5 µM (Staphylococcus aureus [33]): -3.3%
